Measurements published in article PMC3152616 (Peptides, 2011).
Like-named read-outs stand apart in the source and are kept apart here. Marks after values point to notes of the source that are not given here. Numbered stars: 1 amine (or outer) side, 2 acyl side, 3 side chain; on linkers, the order of the positions; unused ones are H or OH. Square brackets hold non-standard residues; d marks the D form. Peptide text beside a SMILES is read from it. * marks the point of attachment. dProψ(CH2NH)PheNH2 = NC(=O)[C@H](Cc1ccccc1)NC[C@H]1CCCN1*; X1 = O=C(C[C@@H](N[*:1])c1ccc(Cl)cc1)[*:2]; Hydrocinnamoyl = O=C(CCc1ccccc1)*; NHPhenethyl = c1ccc(CCN*)cc1; Nle = CCCC[C@H](N)C(=O)O; PhAc = O=C(Cc1ccccc1)*

Experiments:
BRS-3 [1] = molecular target: T1, BRS-3 (Homo sapiens, UniProt P32247); conditions: cited from earlier work
T1 sequence (P32247 1-399): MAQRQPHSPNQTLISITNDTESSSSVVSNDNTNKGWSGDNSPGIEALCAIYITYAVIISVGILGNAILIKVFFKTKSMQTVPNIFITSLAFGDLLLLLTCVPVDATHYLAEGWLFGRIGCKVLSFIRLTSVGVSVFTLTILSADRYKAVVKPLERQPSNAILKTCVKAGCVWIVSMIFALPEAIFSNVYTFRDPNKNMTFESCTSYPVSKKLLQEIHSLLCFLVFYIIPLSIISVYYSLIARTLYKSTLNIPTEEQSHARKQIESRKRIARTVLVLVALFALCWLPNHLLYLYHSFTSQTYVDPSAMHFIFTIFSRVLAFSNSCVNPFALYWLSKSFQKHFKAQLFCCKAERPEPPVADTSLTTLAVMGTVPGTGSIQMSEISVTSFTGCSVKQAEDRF

[2] = test system: EGFR tyrosine phosphorylation; experiment: EGFR tyrosine phosphorylation; type: cell-based, human
[3] = test system: ERK tyrosine phosphorylation; experiment: ERK tyrosine phosphorylation; type: cell-based, human; conditions: concentration not given
NCI-H1299-BRS-3 cells = experiment: Clonogenic assay; type: cell-based, human; conditions: for Effect on NCI-H1299-BRS-3 cellular proliferation: unpublished; for Colony number: addition 10 nM, mean ± S.D., no addition 40 ± 6
BB1R = conditions: read-out: IC50, binding to BB1R; transfected Balb 3T3 cells; cited from earlier work
BB2R = conditions: cited from earlier work
Balb/3T3-BRS-3 cells = experiment: MTT proliferation assay; type: cell-based
Balb/3T3 cells = experiment: MTT proliferation assay, control cells; type: cell-based; conditions: 30 μg/ml, 16 hours, mean ± S.E.
Procedure, shortened: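 Parental Balb/3T3 cells lacking BRS-3 were maintained in DMEM with 10% FBS. They were seeded at 10⁴/well in serum-free SIT medium (RPMI-1640 with selenite, insulin and transferrin) and exposed for 16 h to test compound at 10 nM or 30 μg/ml. MTT was then added for 3 h, formazan was dissolved in DMSO, and OD was read at 570 nm. Growth is given as % of control, mean ± S.E.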

BRS-3 [4] = molecular target: T1, BRS-3; experiment: Inhibition of specific 125I-BA1 binding to NCI-H1299-BRS-3 cells
[5] = concentration not given, data not shown / unpublished
[6] = read-out: IC50, binding to BRS-3, transfected Balb 3T3 cells
[7] = read-out: IC50, binding to BB2R, transfected Balb 3T3 cells

**Q.** With `C[C@H](NC(=O)Cc1ccccc1)C(=O)N[C@H](Cc1c[nH]c2ccccc12)C(=O)NCCc1ccccc1` [16a] (PhAc-Ala-[dW]-NHPhenethyl) as the compound, how does the IC50 (BRS-3 [1]; read-out: IC50, binding to human BRS-3) read?
**A.** 3160 nM

**Q.** Which “Inhibition of the increase in EGFR tyrosine phosphorylation caused by BA1” value (“Inhibition of the increase” below) [2, 5] does the source give for `COc1cc2ncnc(Nc3cccc(Cl)c3)c2cc1OC` [AG1478] here?
**A.** blocked

**Q.** What about the “Inhibition of BA1-induced ERK tyrosine phosphorylation” value [3] of the same compound?
**A.** blocked

**Q.** With `CCCC[C@H](NC(=O)[C@H](Cc1ccccc1)NC(=O)[C@H](Cc1c[nH]cn1)NC(=O)C[C@@H](NC(=O)[C@@H](NC(=O)[C@H](C)NC(=O)[C@H](Cc1c[nH]c2ccccc12)NC(=O)[C@H](CCC(N)=O)NC(=O)[C@H](N)Cc1ccc(O)cc1)C(C)C)c1ccc(Cl)cc1)C(N)=O` [BA3, (DTyr^6, R-Apa^11,4-Cl,Phe^13, Nle^14)bombesin^6-14] (H-[dY]QWAV[X1]HF[Nle]-NH2; N-terminus and C-terminus assumed) as the compound, how does the “EGFR tyrosine phosphorylation (transactivation)” value ([2]; 100 nM, NCI-H1299-BRS-3 cells) read?
**A.** increased

**Q.** And the “Selectivity for hBRS-3 over hNMBR or hGRPR” value (BRS-3 [1])?
**A.** over 60 fold

**Q.** Which IC50 (BRS-3 [1]; [6]) does the source give for `CC(C)[C@H](NC(=O)[C@H](C)NC(=O)[C@H](Cc1c[nH]c2ccccc12)NC(=O)[C@H](Cc1c[nH]cn1)NC(=O)CCc1ccccc1)C(=O)N[C@H](C)C(=O)N[C@@H](Cc1c[nH]cn1)C(=O)N1CCC[C@@H]1CN[C@@H](Cc1ccccc1)C(N)=O` [BW2258U89] (Hydrocinnamoyl-HWAV[dA]H-{dProψ(CH2NH)PheNH2}; N-terminus and C-terminus assumed) here?
**A.** 6820 nM

**Q.** And the “Effect on NCI-H1299-BRS-3 cellular proliferation” value (NCI-H1299-BRS-3 cells)?
**A.** little effect

**Q.** What about the IC50 (BB1R) of the same compound?
**A.** 4900 nM

**Q.** What about the IC50 (BB2R; [7]) of the same compound?
**A.** 0.2 nM

**Q.** What about the “Inhibition of BA1-induced ERK tyrosine phosphorylation” value [3] of the same compound?
**A.** not inhibited

**Q.** With `c1ccc2c(c1)[I+]c1ccccc1-2` [DPI, diphenylene iodonium] as the compound, how does the “Inhibition of the increase” value ([2]; 15 μM, 100 nM BA1) read?
**A.** inhibited

**Q.** For `CNC(=O)[C@H](Cc1c[nH]c2ccccc12)NC(=O)[C@@H](CC(=O)NO)CC(C)C` [GM6001], which “Inhibition of the increase” value ([2]; 10 μM, 100 nM BA1) is on record?
**A.** inhibited

**Q.** With `CSCC[C@H](NC(=O)[C@H](CC(C)C)NC(=O)[C@H](Cc1c[nH]cn1)NC(=O)CNC(=O)[C@@H](NC(=O)[C@H](C)NC(=O)[C@H](Cc1c[nH]c2ccccc12)NC(=O)[C@H](Cc1c[nH]cn1)NC(=O)[C@H](CC(N)=O)NC(=O)CNC(=O)[C@H](CCCNC(=N)N)NC(=O)[C@@H]1CCCN1C(=O)[C@H](Cc1ccc(O)cc1)NC(=O)[C@H](CCSC)NC(=O)[C@H](CCCCN)NC(=O)[C@@H](NC(=O)[C@H](CC(C)C)NC(=O)[C@@H](NC(=O)[C@@H](NC(=O)CNC(=O)CNC(=O)CNC(=O)[C@H](C)NC(=O)[C@@H]1CCCN1C(=O)[C@H](CC(C)C)NC(=O)[C@@H]1CCCN1C(=O)[C@@H](N)C(C)C)[C@@H](C)O)C(C)C)[C@@H](C)O)C(C)C)C(N)=O` [GRP, gastrin releasing peptide] as the compound, how does the Colony number (NCI-H1299-BRS-3 cells) read?
**A.** 41 ± 5^aa

**Q.** Which “% Growth Balb/3T3-BRS-3” value (Balb/3T3-BRS-3 cells; 30 μg/ml, 16 hours, MTT, mean ± S.E.) does the source give for `COc1cc2ncnc(Nc3ccc(F)c(Cl)c3)c2cc1OCCCN1CCOCC1` [Gefitinib, gefitinib] here?
**A.** 41 ± 6 %

**Q.** And the “% Growth Balb/3T3” value (Balb/3T3 cells)?
**A.** 31 ± 4 %

**Q.** And the IC50 (BRS-3 [4])?
**A.** > 2000 nM

**Q.** And the “Effect on colony number” value (NCI-H1299-BRS-3 cells; gefitinib dose-response, exogenous BA1 not added, Fig. 1B)?
**A.** reduced colony number in a dose-dependent manner

**Q.** Which “Inhibition of the increase” value ([2]; 5 mM, 100 nM BA1) does the source give for `CC(=O)N[C@@H](CS)C(=O)O` [N-acetylcysteine] here?
**A.** reversed

**Q.** Which IC50 (BRS-3 [4]) does the source give for `CSCC[C@H](NC(=O)[C@H](Cc1ccccc1)NC(=O)[C@H](Cc1c[nH]cn1)NC(=O)CNC(=O)[C@@H](NC(=O)[C@H](C)NC(=O)[C@H](Cc1c[nH]c2ccccc12)NC(=O)[C@H](CC(C)C)NC(=O)[C@H](CC(N)=O)NC(=O)CN)[C@@H](C)O)C(N)=O` [NMB, neuromedin B] here?
**A.** > 2000 nM

**Q.** What about the Colony number (NCI-H1299-BRS-3 cells) of the same compound?
**A.** 46 ± 5^a

**Q.** Which Effect on growth (Balb/3T3-BRS-3 cells; 10 μM, all cells tested, preliminary unpublished data) does the source give for `COc1cccc(-c2cc(=O)c3ccccc3o2)c1N` [PD98059] here?
**A.** little effect

**Q.** And the “Inhibition of the increase” value [2, 5]?
**A.** no effect

**Q.** What about the “Inhibition of BA1-induced ERK tyrosine phosphorylation” value [3] of the same compound?
**A.** reversed

**Q.** With `C[C@@](Cc1c[nH]c2ccccc12)(NC(=O)Nc1ccc([N+](=O)[O-])cc1)C(=O)NCC1(c2ccccn2)CCCCC1` [PD168368] as the compound, how does the IC50 (BRS-3 [1]; [6]) read?
**A.** > 10000 nM

**Q.** And the IC50 (BRS-3 [4]; read-out: IC50, inhibition of specific 125I-BA1 binding, NCI-H1299-BRS-3 cells, 37°C, mean ± S.E. of 4 determinations)?
**A.** > 2000 nM

**Q.** And the “Effect on NCI-H1299-BRS-3 cellular proliferation” value (NCI-H1299-BRS-3 cells)?
**A.** little effect

**Q.** And the IC50 (BB1R)?
**A.** 0.5 nM

**Q.** What about the IC50 (BB2R; [7]) of the same compound?
**A.** 213 nM

**Q.** What about the “Inhibition of BA1-induced ERK tyrosine phosphorylation” value [3] of the same compound?
**A.** not inhibited

**Q.** For `CC(C)(C)n1nc(-c2ccc(Cl)cc2)c2c(N)ncnc21` [PP2], which “Inhibition of the increase” value ([2]; 10 μM, 100 nM BA1) is on record?
**A.** inhibited

**Q.** Which “Inhibition of the increase” value ([2]; 5 mM, 100 nM BA1) does the source give for `O=S(=O)(O)c1cc(O)c(O)c(S(=O)(=O)O)c1` [Tiron] here?
**A.** reversed

**Q.** With “Ac-Phe-Trp-Ala-His(γBzl)-Nip-Gly-Arg-NH2” as the compound, how does the IC50 (BB2R; read-out: IC50, BB2R, ref 2, 28) read?
**A.** > 10000 nM

**Q.** What about the IC50 (BB2R; read-out: IC50, BB2R, ref 26, 27) of the same compound?
**A.** 2800 nM
